Source: ChEMBL document CHEMBL3734701, “Synthesis and antibacterial activity of 4″-O-(trans-β-arylacrylamido)carbamoyl azithromycin analogs” (2015)
≈ marks a conversion by molar mass, not a printed value.

Key:
Format in all cases: functional
[1] = system: Staphylococcus aureus; assay: Antibacterial activity against erythromycin-susceptible Staphylococcus aureus ATCC 25923 by broth microdilution method
Outline: (§1)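 Broth microdilution MIC following the NCCL-recommended method. Panel of sensitive and resistant Gram-positive strains: S. pyogenes S2 (erythromycin-susceptible clinical isolate), S. aureus ATCC25923 and S. pneumoniae ATCC49619 (erythromycin-susceptible). Azithromycin and clarithromycin were run alongside as references.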

[2] = system: Streptococcus pneumoniae; assay: Antibacterial activity against erythromycin-susceptible Streptococcus pneumoniae ATCC 49619 by broth microdilution method; outline: as §1
[3] = system: Streptococcus pyogenes; assay: Antibacterial activity against clinically isolated erythromycin-susceptible Streptococcus pyogenes S2 by broth microdilution method; outline: as §1
[4] = system: Staphylococcus aureus; assay: Antibacterial activity against clinically isolated penicillin-resistant Staphylococcus aureus by broth microdilution method
Outline: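 Clinical penicillin-resistant S. aureus isolate, not further characterized, tested in a Gram-positive panel. MIC was measured by broth microdilution following NCCL recommendations, with azithromycin and clarithromycin as references.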

[5] = system: Staphylococcus aureus; assay: Antibacterial activity against methicillin-susceptible Staphylococcus aureus ATCC 29213 by broth microdilution method
Outline: (§2)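 MICs measured in vitro by broth microdilution following NCCL recommendations, against a Gram-positive panel of sensitive and resistant strains. Azithromycin and clarithromycin were tested alongside as references.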

[6] = system: Streptococcus pneumoniae; assay: Antibacterial activity against erythromycin-resistant Streptococcus pneumoniae B1 expressing ermB gene by broth microdilution method; outline: as §2
[7] = system: Streptococcus pneumoniae; assay: Antibacterial activity against erythromycin-resistant Streptococcus pneumoniae A22072 expressing mefA gene by broth microdilution method; outline: as §2
[8] = system: Streptococcus pneumoniae; assay: Antibacterial activity against erythromycin-resistant Streptococcus pneumoniae AB11 expressing ermB and mefA genes by broth microdilution method; outline: as §2
[9] = system: Streptococcus pyogenes; assay: Antibacterial activity against clinically isolated erythromycin-resistant Streptococcus pyogenes R2 by broth microdilution method; outline: as §2

SMILES | MIC [1] | MIC [2] | MIC [3] | MIC [4] | MIC [5] | MIC [6] | MIC [7] | MIC [8] | MIC [9]
CC[C@@H]1OC(=O)[C@H](C)[C@@H](O[C@H]2C[C@@](C)(OC)[C@@H](OC(=O)NNC(=O)/C=C/c3cc(OC)c(OC)c(OC)c3)[C@H](C)O2)[C@@H](C)[C@@H](O[C@@H]2O[C@H](C)C[C@H](N(C)C)[C@H]2O)[C@](C)(O)C[C@@H](C)CN(C)[C@H](C)[C@@H](OC(=O)NCc2ccccc2)[C@]1(C)O | 1 µg/mL (≈ 0.862 µM) | 0.5 µg/mL (≈ 0.431 µM) | 1 µg/mL (≈ 0.862 µM) | 4 µg/mL (≈ 3.45 µM) | 4 µg/mL (≈ 3.45 µM) | 32 µg/mL (≈ 27.6 µM) | 2 µg/mL (≈ 1.72 µM) | 16 µg/mL (≈ 13.8 µM) | 64 µg/mL (≈ 55.2 µM)
CC[C@@H]1OC(=O)[C@H](C)[C@@H](O[C@H]2C[C@@](C)(OC)[C@@H](OC(=O)NNC(=O)/C=C/c3ccccc3OC)[C@H](C)O2)[C@@H](C)[C@@H](O[C@@H]2O[C@H](C)C[C@H](N(C)C)[C@H]2O)[C@](C)(O)C[C@@H](C)CN(C)[C@H](C)[C@@H](OC(=O)NCc2ccc(OC)cc2)[C@]1(C)O | 1 µg/mL (≈ 0.885 µM) | 0.25 µg/mL (≈ 0.221 µM) | 0.25 µg/mL (≈ 0.221 µM) | 4 µg/mL (≈ 3.54 µM) | 4 µg/mL (≈ 3.54 µM) | 4 µg/mL (≈ 3.54 µM) | 0.25 µg/mL (≈ 0.221 µM) | 8 µg/mL (≈ 7.08 µM) | 64 µg/mL (≈ 56.6 µM)
CC[C@H]1OC(=O)[C@@H](C)[C@H](O[C@@H]2C[C@](C)(OC)[C@H](OC(=O)NNC(=O)/C=C/c3ccc([N+](=O)[O-])cc3)[C@@H](C)O2)[C@H](C)[C@H](O[C@H]2O[C@@H](C)C[C@@H](N(C)C)[C@@H]2O)[C@@](C)(O)C[C@H](C)CN(C)[C@@H](C)[C@H](OC(=O)NCc2ccc(OC)cc2)[C@@]1(C)O | 4 µg/mL (≈ 3.49 µM) | 1 µg/mL (≈ 0.873 µM) | 0.25 µg/mL (≈ 0.218 µM) | 8 µg/mL (≈ 6.98 µM) | 8 µg/mL (≈ 6.98 µM) | 2 µg/mL (≈ 1.75 µM) | 0.5 µg/mL (≈ 0.437 µM) | 8 µg/mL (≈ 6.98 µM) | 32 µg/mL (≈ 27.9 µM)
CC[C@@H]1OC(=O)[C@H](C)[C@@H](O[C@@H]2C[C@](C)(OC)[C@H](O)[C@@H](C)O2)[C@@H](C)[C@@H](O[C@@H]2O[C@H](C)C[C@H](N(C)C)[C@H]2O)[C@](C)(O)C[C@@H](C)CN(C)[C@H](C)[C@@H](O)[C@]1(C)O | 0.25 µg/mL (≈ 0.334 µM) | 0.03 µg/mL (≈ 0.0401 µM) | 0.25 µg/mL (≈ 0.334 µM) | 0.12 µg/mL (≈ 0.16 µM) | 1 µg/mL (≈ 1.34 µM) | > 128 µg/mL | 4 µg/mL (≈ 5.34 µM) | 256 µg/mL (≈ 342 µM) | ≥ 128 µg/mL
CC[C@H]1OC(=O)[C@@H](C)[C@H](O[C@@H]2C[C@](C)(OC)[C@H](OC(=O)NNC(=O)/C=C/c3ccc(Br)cc3)[C@@H](C)O2)[C@H](C)[C@H](O[C@H]2O[C@@H](C)C[C@@H](N(C)C)[C@@H]2O)[C@@](C)(O)C[C@H](C)CN(C)[C@@H](C)[C@H](OC(=O)NCc2ccccc2)[C@@]1(C)O | 0.5 µg/mL (≈ 0.435 µM) | 0.25 µg/mL (≈ 0.218 µM) | 0.25 µg/mL (≈ 0.218 µM) | 2 µg/mL (≈ 1.74 µM) | 2 µg/mL (≈ 1.74 µM) | 1 µg/mL (≈ 0.87 µM) | 0.12 µg/mL (≈ 0.104 µM) | 1 µg/mL (≈ 0.87 µM) | 16 µg/mL (≈ 13.9 µM)
CC[C@@H]1OC(=O)[C@H](C)[C@@H](O[C@H]2C[C@@](C)(OC)[C@@H](OC(=O)NNC(=O)/C=C/c3ccccc3OC)[C@H](C)O2)[C@@H](C)[C@@H](O[C@@H]2O[C@H](C)C[C@H](N(C)C)[C@H]2O)[C@](C)(O)C[C@@H](C)CN(C)[C@H](C)[C@@H](OC(=O)NCc2ccccc2)[C@]1(C)O | 0.5 µg/mL (≈ 0.454 µM) | 0.5 µg/mL (≈ 0.454 µM) | 0.25 µg/mL (≈ 0.227 µM) | 2 µg/mL (≈ 1.82 µM) | 2 µg/mL (≈ 1.82 µM) | 16 µg/mL (≈ 14.5 µM) | 0.5 µg/mL (≈ 0.454 µM) | 8 µg/mL (≈ 7.27 µM) | 32 µg/mL (≈ 29.1 µM)
CC[C@H]1OC(=O)[C@@H](C)[C@H](O[C@@H]2C[C@](C)(OC)[C@H](OC(=O)NNC(=O)/C=C/c3ccc([N+](=O)[O-])cc3)[C@@H](C)O2)[C@H](C)[C@H](O[C@H]2O[C@@H](C)C[C@@H](N(C)C)[C@@H]2O)[C@@](C)(O)C[C@H](C)CN(C)[C@@H](C)[C@H](OC(=O)NCc2ccccc2)[C@@]1(C)O | 0.5 µg/mL (≈ 0.448 µM) | 0.25 µg/mL (≈ 0.224 µM) | 0.5 µg/mL (≈ 0.448 µM) | 2 µg/mL (≈ 1.79 µM) | 2 µg/mL (≈ 1.79 µM) | 4 µg/mL (≈ 3.59 µM) | 0.12 µg/mL (≈ 0.108 µM) | 2 µg/mL (≈ 1.79 µM) | 16 µg/mL (≈ 14.3 µM)
CC[C@H]1OC(=O)[C@@H](C)[C@H](O[C@@H]2C[C@](C)(OC)[C@H](OC(=O)NNC(=O)/C=C/c3ccc(Cl)cc3)[C@@H](C)O2)[C@H](C)[C@H](O[C@H]2O[C@@H](C)C[C@@H](N(C)C)[C@@H]2O)[C@@](C)(O)C[C@H](C)CN(C)[C@@H](C)[C@H](OC(=O)NCc2ccccc2)[C@@]1(C)O | 1 µg/mL (≈ 0.905 µM) | 0.5 µg/mL (≈ 0.453 µM) | 0.5 µg/mL (≈ 0.453 µM) | 2 µg/mL (≈ 1.81 µM) | 4 µg/mL (≈ 3.62 µM) | 4 µg/mL (≈ 3.62 µM) | 0.25 µg/mL (≈ 0.226 µM) | 2 µg/mL (≈ 1.81 µM) | 16 µg/mL (≈ 14.5 µM)
CC[C@@H]1OC(=O)[C@H](C)[C@@H](O[C@H]2C[C@@](C)(OC)[C@@H](OC(=O)NNC(=O)/C=C/c3ccccc3)[C@H](C)O2)[C@@H](C)[C@@H](O[C@@H]2O[C@H](C)C[C@H](N(C)C)[C@H]2O)[C@](C)(O)C[C@@H](C)CN(C)[C@H](C)[C@@H](OC(=O)NCc2ccc(OC)cc2)[C@]1(C)O | 1 µg/mL (≈ 0.909 µM) | 0.25 µg/mL (≈ 0.227 µM) | 0.25 µg/mL (≈ 0.227 µM) | 4 µg/mL (≈ 3.64 µM) | 4 µg/mL (≈ 3.64 µM) | 2 µg/mL (≈ 1.82 µM) | 0.25 µg/mL (≈ 0.227 µM) | 8 µg/mL (≈ 7.27 µM) | 32 µg/mL (≈ 29.1 µM)
CC[C@@H]1OC(=O)[C@H](C)[C@@H](O[C@H]2C[C@@](C)(OC)[C@@H](OC(=O)NNC(=O)/C=C/c3ccco3)[C@H](C)O2)[C@@H](C)[C@@H](O[C@@H]2O[C@H](C)C[C@H](N(C)C)[C@H]2O)[C@](C)(O)C[C@@H](C)CN(C)[C@H](C)[C@@H](OC(=O)NCc2ccc(OC)cc2)[C@]1(C)O | 1 µg/mL (≈ 0.917 µM) | 0.5 µg/mL (≈ 0.459 µM) | 0.25 µg/mL (≈ 0.229 µM) | 2 µg/mL (≈ 1.83 µM) | 4 µg/mL (≈ 3.67 µM) | 2 µg/mL (≈ 1.83 µM) | 0.25 µg/mL (≈ 0.229 µM) | 8 µg/mL (≈ 7.34 µM) | 64 µg/mL (≈ 58.7 µM)
CC[C@H]1OC(=O)[C@@H](C)[C@H](O[C@@H]2C[C@](C)(OC)[C@H](OC(=O)NNC(=O)/C=C/c3ccc(OC)c(OC)c3)[C@@H](C)O2)[C@H](C)[C@H](O[C@H]2O[C@@H](C)C[C@@H](N(C)C)[C@@H]2O)[C@@](C)(O)C[C@H](C)CN(C)[C@@H](C)[C@H](OC(=O)NCc2ccc(OC)cc2)[C@@]1(C)O | 2 µg/mL (≈ 1.72 µM) | 0.5 µg/mL (≈ 0.431 µM) | 0.5 µg/mL (≈ 0.431 µM) | 4 µg/mL (≈ 3.45 µM) | 4 µg/mL (≈ 3.45 µM) | 2 µg/mL (≈ 1.72 µM) | 0.25 µg/mL (≈ 0.215 µM) | 8 µg/mL (≈ 6.89 µM) | 64 µg/mL (≈ 55.2 µM)
CC[C@H]1OC(=O)[C@@H](C)[C@H](O[C@@H]2C[C@](C)(OC)[C@H](OC(=O)NNC(=O)/C=C/c3ccc(OC)c(OC)c3)[C@@H](C)O2)[C@H](C)[C@H](O[C@H]2O[C@@H](C)C[C@@H](N(C)C)[C@@H]2O)[C@@](C)(O)C[C@H](C)CN(C)[C@@H](C)[C@H](OC(=O)NCc2ccccc2)[C@@]1(C)O | 0.5 µg/mL (≈ 0.442 µM) | 0.06 µg/mL (≈ 0.0531 µM) | 0.25 µg/mL (≈ 0.221 µM) | 2 µg/mL (≈ 1.77 µM) | 4 µg/mL (≈ 3.54 µM) | 64 µg/mL (≈ 56.6 µM) | 2 µg/mL (≈ 1.77 µM) | 64 µg/mL (≈ 56.6 µM) | 64 µg/mL (≈ 56.6 µM)
CC[C@H]1OC(=O)[C@H](C)[C@@H](O[C@H]2C[C@@](C)(OC)[C@@H](O)[C@H](C)O2)[C@H](C)[C@@H](O[C@@H]2O[C@H](C)C[C@H](N(C)C)[C@H]2O)[C@](C)(O)C[C@@H](C)C(=O)[C@H](C)[C@@H](O)[C@]1(C)O [ERYTHROMYCIN] | 0.06 µg/mL (≈ 0.0818 µM) | 0.03 µg/mL (≈ 0.0409 µM) | 0.12 µg/mL (≈ 0.164 µM) | 0.25 µg/mL (≈ 0.341 µM) | 0.12 µg/mL (≈ 0.164 µM) | > 128 µg/mL | 8 µg/mL (≈ 10.9 µM) | 256 µg/mL (≈ 349 µM) | ≥ 128 µg/mL
